Test results taken from PMC11362645 (International Journal for Parasitology: Parasites and …, 2024).
Marks after values point to notes of the source that are not given here.

Legend:
E. tenella sporozoites = assay: In vitro viability assay for E. tenella sporozoites; assay type: cell-based, Eimeria tenella; settings: for Potency of anti-parasitical effect against Eimeria parasites (category by IC50): criteria of Isah et al., 2016: high, moderate, low/no potency; for Sporozoite viability: 24 h, DMSO-treated group = 100%
How it was run: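 E. tenella OPU strain oocysts were sporulated in ~0.1% potassium dichromate at 28 °C and hypochlorite-treated. Sporocysts were excysted for 1–2 h at 41 °C in HBSS with 1% taurodeoxycholic acid and 0.25% trypsin. Sporozoites at 5×10^6/ml in phenol-red-free RPMI 1640 with antibiotics got test compound (screen 100 μM; IC50 range 1–100 μM) for 24 h at 37 °C, 5% CO2. Cell Count Reagent SF was then added for 3 h. Viability was expressed relative to DMSO = 100%.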

[1] = tested on: Madin-Darby bovine kidney (MDBK) cells; assay: In vitro MTT cytotoxicity assay on MDBK cells; assay type: cell-based; settings: MDBK cells; for Maximum non-toxic concentration: highest concentration with no significant effect on cell viability; for Concentration that significantly reduced the viability of MDBK cells / Average cell viability (%): 24 h, MTT
How it was run: (§1)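 MDBK cells (NBL-1) were kept in MEM with 10% FBS and penicillin/streptomycin at 37 °C, 5% CO2, and passaged with Accutase at ~70% confluence. Cells were seeded at 2×10^4/well and grown 24 h. Test compound was added at final 0.1, 1, 10, 50 or 100 μM, with a DMSO solvent control, for 24 h. MTT was added for 2 h, formazan dissolved in 99% isopropanol, and A562 read. Viability = compound/DMSO ×100. Maximum non-toxic concentration = highest concentration with no significant viability effect. Three repeats.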

[2] = In vitro MTT cytotoxicity assay on MDBK cells; assay type: cell-based, bovine; settings: bovine, MDBK cells (NBL-1 strain)
How it was run: as §1

[3] = commercially available pure compounds at 100 μM

| Structure (SMILES) | Potency of anti-parasitical effect against Eimeria parasites (category by IC50) (E. tenella sporozoites) | Maximum non-toxic concentration [1] [µM] | viability at 24 h, 0.1 µM [2] [%] | viability at 24 h, 1 µM [2] [%] | viability at 24 h, 10 µM [2] [%] | viability at 24 h, 50 µM [2] [%] | viability at 24 h, 100 µM [2] [%] | Sporozoite viability (E. tenella sporozoites; [3]) | Concentration that significantly reduced the viability of MDBK cells [1] | Average cell viability (%) ([1]; 0.1 μM) | Average cell viability (%) ([1]; 1 μM) | Average cell viability (%) ([1]; 10 μM) | Average cell viability (%) ([1]; 50 μM) | Average cell viability (%) ([1]; 100 μM) | Sporozoite viability (E. tenella sporozoites; natural components at 100 μM) |
| --- | --- | --- | --- | --- | --- | --- | --- | --- | --- | --- | --- | --- | --- | --- | --- |
| C[C@H]1[C@H](C)CC[C@]2(C(=O)O)CC[C@]3(C)C(=CC[C@@H]4[C@@]5(C)CC[C@H](O)C(C)(C)[C@@H]5CC[C@]43C)[C@H]12 [Component D-3, Ursolic acid] | low/no potency | 10 | 92.9 | 86.4 | 105 | -13.1 | -14.2 | – | – | – | – | – | – | – | – |
| C[C@H]1[C@H](C)CC[C@]2(C)CC[C@]3(C)C(=CC[C@@H]4[C@@]5(C)CC[C@H](O)C(C)(C)[C@@H]5CC[C@]43C)[C@H]12 [α-amyrin, reference compound] | – | – | – | – | – | – | – | did not significantly reduce | – | – | – | – | – | – | – |
| OC[C@H]1O[C@@H](Oc2ccc(O)cc2)[C@H](O)[C@@H](O)[C@@H]1O [E−1, Arbutin] | – | 100 | 83.1 | 86.4 | 87.1 | 108 | 102 | – | – | – | – | – | – | – | – |
| O=c1c(O[C@@H]2O[C@H](CO)[C@@H](O)[C@H](O)[C@H]2O)c(-c2ccc(O)c(O)c2)oc2cc(O)cc(O)c12 [Component A-4, Isoquercitrin] | – | 100 | 98 | 110 | 104 | 109 | 104 | – | – | – | – | – | – | – | – |
| CC[C@@H](C(=O)[C@@H](C)[C@@H](O)[C@H](C)CCc1ccc(C)c(O)c1C(=O)O)[C@H]1O[C@](CC)([C@H]2CC[C@](O)(CC)[C@H](C)O2)C[C@@H]1C [lasalocid, reference compound] | – | 1 | 107 | 110 | 54.3 | 1.1 | 0.4 | – | higher than 10 μM | – | – | – | – | – | – |
| O=C(CCc1ccc(O)cc1)c1c(O)cc(O[C@@H]2O[C@H](CO)[C@@H](O)[C@H](O)[C@H]2O)cc1O [Component C-6, Trilobatin] | – | 100 | – | – | – | – | – | – | – | 89.1 | 90.7 | 91.4 | 92.9% | 93.6% | – |
| Oc1cc(O)c2c(c1)O[C@H](c1ccc(O)c(O)c1)[C@H](O)C2 [Component A-3, Epicatechin] | – | 100 | 103 | 91 | 92.3 | 109 | 108 | – | – | – | – | – | – | – | – |
| C[C@H]1[C@H](C)CC[C@]2(CO)CC[C@]3(C)C(=CC[C@@H]4[C@@]5(C)CC[C@H](O)C(C)(C)[C@@H]5CC[C@]43C)[C@H]12 [Component B-1, Uvaol] | – | 10 | 95.6 | 99.9 | 110 | 55.9 | 36.2 | – | – | – | – | – | – | – | – |
| Oc1cc(O)c2c(c1)OC(c1ccc(O)c(O)c1)C(O)C2 (stereo not shown) [E−2, Catechin] | – | 100 | – | – | – | – | – | – | – | 101.1 | 102.5 | 109.8 | 104.9% | 114.0% | – |
| COc1ccc(-c2cc(=O)c3c(O)c(C)c(OC)cc3o2)cc1 [Component C-2, 8-Demethyleucalyptin] | – | 10 | – | – | – | – | – | – | – | 97.8 | 92.5 | 98.7 | 85.2* % | 80.8* % | – |
| O=C(CCc1ccc(O)cc1)c1c(O)cc(O)cc1O[C@@H]1O[C@H](CO)[C@@H](O)[C@H](O)[C@H]1O [Component C-7, Phlorhizin] | – | 100 | – | – | – | – | – | – | – | 87.9 | 90.9 | 98.2 | 95.8% | 107.4% | – |
| Oc1cc(O)c2c(c1)O[C@H](c1cc(O)c(O)c(O)c1)[C@@H](O)C2 [Component F-1, Gallocatechin] | – | 100 | 80.8 | 81.4 | 93.9 | 92.6 | 85.2 | – | – | – | – | – | – | – | – |
| Cc1cc(O)cc(O)c1 [Component H-2, 5-Methylbenzene-1,3-diol] | – | 100 | 92 | 95.3 | 94.8 | 93.4 | 93.3 | – | – | – | – | – | – | – | – |
| C[C@@H]1O[C@@H](O[C@H]2[C@H](O)[C@@H](O)[C@H](OC[C@H]3O[C@@H](OC(=O)[C@]45CCC(C)(C)C[C@H]4C4=CC[C@@H]6[C@@]7(C)CC[C@H](O[C@@H]8OC[C@H](O)[C@H](O)[C@H]8O[C@@H]8O[C@H](CO)[C@@H](O)[C@H](O)[C@H]8O)[C@@](C)(CO)[C@@H]7CC[C@@]6(C)[C@]4(C)CC5)[C@H](O)[C@@H](O)[C@@H]3O)O[C@@H]2CO)[C@H](O)[C@H](O)[C@H]1O [Component I-1, Cauloside G] | – | 100 | – | – | – | – | – | – | – | 100.7 | 103.3 | 103.7 | 97.0% | 89.4% | – |
| COc1cc(CCc2ccccc2O)cc(OC)c1O [Component A-2, 4,2′-Dihydroxy-3,5-dimethoxydihydrostilbene] | – | 100 | – | – | – | – | – | – | – | 98.7 | 105.9 | 107.0 | 103.4% | 107.3% | – |
| CC1(C)CC[C@]2(C)CC[C@]3(C)C(=CC[C@@H]4[C@@]5(C)CC[C@H](O)C(C)(C)[C@@H]5CC[C@]43C)[C@@H]2C1 [β-amyrin, reference compound] | – | – | – | – | – | – | – | did not significantly reduce | – | – | – | – | – | – | – |
| Oc1cc(O)cc(/C=C/c2ccccc2)c1 [Component A-5, Pinosylvin] | – | 100 | 103 | 102 | 103 | 110 | 106 | – | – | – | – | – | – | – | – |
| COC1OC(CO)C(O)C(O)C1O (stereo not drawn) [Component F-2, β-Methylglucoside] | – | 100 | – | – | – | – | – | – | – | 99.2 | 102.1 | 104.6 | 102.0% | 104.9% | – |
| COc1cc(C)cc(O)c1 [Component H-1, 3-Methoxy-5-methylphenol] | – | 100 | 106 | 109 | 106 | 113 | 112 | – | – | – | – | – | – | – | – |
| O=C1C[C@@H](c2ccc(O)cc2)Oc2cc(O)cc(O)c21 [Component D-1, Naringenin] | – | 100 | 92.2 | 97.3 | 99.3 | 109 | 107 | – | – | – | – | – | – | – | – |
| CC1(C)CC[C@]2(C)CC[C@]3(C)C(=CC[C@@H]4[C@@]5(C)CC[C@H](O)C(C)(C)[C@@H]5CC[C@]43C)[C@@H]2C1 [Component C-1, β-Amyrin] | – | 100 | 78.1 | 82.6 | 88.6 | 87.7 | 82.4 | – | – | – | – | – | – | – | no significant effect |
| CC1(C)CC[C@]2(C(=O)O)CC[C@]3(C)C(=CC[C@@H]4[C@@]5(C)CC[C@H](O)C(C)(C)[C@@H]5CC[C@]43C)[C@@H]2C1 [Component C-5, Oleanolic acid] | high potency | 50 | 99.9 | 99.2 | 102 | 105 | 16.2 | – | 100 µM | – | – | – | – | – | – |
| O=c1c(O[C@@H]2O[C@@H](CO)[C@H](O)[C@H]2O)c(-c2ccc(O)c(O)c2)oc2cc(O)cc(O)c12 [Component G-1, Avicularin] | – | 100 | 94.6 | 96.9 | 88.5 | 104 | 89.5 | – | – | – | – | – | – | – | – |
